Active and inactive are the calls of the source.
How the values were obtained:
[1] = Displacement of [3H]DTG from sigma2 receptor in guinea pig brain membrane after 120 mins by liquid scintillation counting analysis; assay type: cell membranes, Cavia porcellus
How it was run: (§1)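 Guinea pig brain membranes with 3 nM [3H]DTG (Kd 11 nM) plus 400 nM (+)-SKF10,047 to mask sigma1 sites. Nonspecific binding with 5 µM DTG. 50 mM Tris-HCl pH 8.0, 120 min at room temperature. Filtration, scintillation counting, Ki computed; three determinations. Ratio taken from sigma2 and sigma1 Ki values.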

[2] = species: Cavia porcellus; experiment: Selectivity ratio of Ki for guinea pig sigma2 receptor to Ki for guinea pig sigma1 receptor; how it was run: as §1
[3] = target: Sigma non-opioid intracellular receptor 1 (Cavia porcellus, UniProt Q60492); experiment: Displacement of [3H]-(+)-pentazocine from sigma1 receptor in guinea pig brain membrane after 150 mins by liquid scintillation counting analysis; assay type: cell membranes
[4] = species: Rattus norvegicus; experiment: Antioxidant activity in rat brain mitochondria assessed as inhibition of Ca2+/phosphate induced mitochondrial swelling by spectrophotometry; assay type: functional
[5] = species: Rattus norvegicus; experiment: Antioxidant activity in rat liver mitochondria assessed as inhibition of Ca2+/phosphate induced mitochondrial swelling at 50 uM by spectrophotometry; assay type: functional
How it was run: (§2)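 Mitochondria from rat liver (50 µM Ca2+) or cerebral cortex (Ficoll-purified; 100 µM Ca2+) at 1 mg protein/ml, 20 °C, in 200 mM sucrose, 10 mM HEPES pH 7.4, 5 mM succinate, 1 mM phosphate, 1.25 µM rotenone. Swelling followed as fall in apparent absorbance at 540 nm. Five runs.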

[6] = species: Rattus norvegicus; experiment: Antioxidant activity in rat brain mitochondria assessed as restoration of Ca2+/phosphate induced sulfhydryl group oxidation at 3 mM after 15 mins by mitochondrial thiol oxidation assay; assay type: functional
How it was run: (§3)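 After 15 min under swelling conditions (1 mg/ml; Ca2+ 50 µM liver, 100 µM brain; succinate/rotenone, 1 mM phosphate, 20 °C), mitochondria were pelleted and solubilized in pH 8.3 EDTA/Tris/1% SDS with DTNB. Thiols read at 412 nm and given as percent reduced SH groups. Five independent experiments; ANOVA and Student's t-test.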

[7] = species: Rattus norvegicus; experiment: Antioxidant activity in rat liver mitochondria assessed as restoration of Ca2+/phosphate induced sulfhydryl group oxidation at 3 mM after 15 mins by mitochondrial thiol oxidation assay; assay type: functional; how it was run: as §3
[8] = test system: Rattus norvegicus; experiment: Reduction of (-)-U50488H-induced basal tail flick latency in Sprague-Dawley rat at 1 mg/kg, sc after 30 to 90 mins by radiant heat tail flick test; assay type: functional, organism-based; design: dose 1 mg/kg
How it was run: (§4)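 Male Sprague-Dawley rats (180-200 g), habituated the day before; radiant heat (infrared) aimed at lower third of tail, 25±1 °C. Basal latency 3-4 s, mean of three readings at 5 min intervals; 10 s cut-off. Drugs sc; tail-flick latency read 30, 45, 60, 75 and 90 min after injection. n=8-10, mean ± SD, two-way ANOVA with Duncan post-hoc.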

[9] = species: Rattus norvegicus; experiment: Antioxidant activity in rat brain mitochondria assessed as restoration of Ca2+/phosphate induced sulfhydryl group oxidation at 50 uM after 15 mins by mitochondrial thiol oxidation assay; assay type: functional; how it was run: as §3
[10] = species: Rattus norvegicus; experiment: Antioxidant activity in rat brain mitochondria assessed as inhibition of Ca2+/phosphate induced mitochondrial permeability transition at 25 to 50 uM by spectrophotometry; assay type: functional; how it was run: as §2
[11] = species: Rattus norvegicus; experiment: Antioxidant activity in rat liver mitochondria assessed as restoration of Ca2+/phosphate induced sulfhydryl group oxidation at 25 to 50 uM after 15 mins by mitochondrial thiol oxidation assay; assay type: functional; how it was run: as §3
[12] = species: Rattus norvegicus; experiment: Antioxidant activity in rat liver mitochondria assessed as inhibition of Ca2+/phosphate induced mitochondrial swelling at 25 uM by spectrophotometry; assay type: functional; how it was run: as §2
[13] = test system: Rattus norvegicus; experiment: Antinociceptive activity in Sprague-Dawley rat assessed as basal tail flick latency at 1 mg/kg, sc by radiant heat tail flick test; assay type: functional, organism-based; design: dose 1 mg/kg; how it was run: as §4

Sigma non-opioid intracellular receptor 1, sequence (Q60492 whole entry): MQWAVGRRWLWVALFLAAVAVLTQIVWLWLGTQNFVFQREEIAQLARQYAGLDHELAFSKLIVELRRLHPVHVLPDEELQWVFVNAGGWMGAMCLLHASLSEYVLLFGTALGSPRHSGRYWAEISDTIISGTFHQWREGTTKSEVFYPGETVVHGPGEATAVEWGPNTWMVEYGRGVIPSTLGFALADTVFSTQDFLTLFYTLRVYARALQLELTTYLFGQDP

Ki [1] [nM]	Ratio Ki [2]	Ki [3] [nM]	Structure (SMILES)	further results
160	11.8	13.5	O=C(CCCCC1CCSS1)OC1CCN(CCc2ccccc2)CC1 (stereo not given)	–
11.2	28	0.4	O=C(CCCCC1CCSS1)N1CCN(C2CCCCC2)CC1 (stereo not given)	–
21000	183	115	CN1CCN(C(=O)CCCCC2CCSS2)CC1 (stereo not given)	–
209	24.8	8.4	O=C(CCCCC1CCSS1)N1CCN(CCc2ccccc2)CC1 (stereo not given)	–
–	–	–	Nc1ncnc2c1ncn2[C@@H]1O[C@H](COP(=O)(O)OP(=O)(O)O)[C@@H](O)[C@H]1O	inhibition [4]: Active; inhibition [5]: Active
–	–	–	OC[C@@H](O)[C@@H](S)CS	Activity [6]: Active; inhibition [4]: inactive; Activity [7]: Active; inhibition [5]: Active
637	354	1.8	O=C(CCCCC1CCSS1)N1CCN(Cc2ccccc2)CC1 (stereo not given)	–
101	3.9	25.7	O=C(CCCCC1CCSS1)OC1CCN(CCCc2ccccc2)CC1 (stereo not given)	–
91.6	9.16	10	O=C(CCCCC1CCSS1)N1CCN(CCCc2ccccc2)CC1 (stereo not given)	–
14	12.3	1.14	O=C(CCCCC1CCSS1)OC1CCN(CC2CCCCC2)CC1 (stereo not given)	–
2300	414	5.56	O=C(CCCCC1CCSS1)OC1CCN(Cc2ccccc2)CC1 (stereo not given)	Activity [8]: Active; Activity [9]: Active; inhibition [10]: Active; Activity [11]: Active; inhibition [5]: Active; inhibition [12]: Active; Activity [13]: inactive

— ChEMBL document CHEMBL2321800, “Design and synthesis of new bifunctional sigma-1 selective ligands with antioxidant activity” (J Med Chem, 2013)
